Measured values published in ChEMBL document CHEMBL5331087, “Targeted AURKA degradation: Towards new therapeutic agents for neuroblastoma” (Eur J Med Chem, 2023).
Values belong to the compound of their own block, whether it stands above or below them. Activity calls are given as the source filed them. The calls are words filed in the database; no cut-off is given here.

Experiments:
[1] = molecular target: T1, Protein cereblon/Aurora kinase A (Homo sapiens) (UniProt O14965+Q96SW2); assay: PROTAC activity at AURKA/CRBN in human NGP cells assessed as AURKA degradation at 10 to 1000 nM measured for 24 hrs by Western blot analysis relative to control; assay type: cell-based; conditions: dose 10-1000 nM
T1 sequence (Q96SW2 whole entry, looked up, one chain of several): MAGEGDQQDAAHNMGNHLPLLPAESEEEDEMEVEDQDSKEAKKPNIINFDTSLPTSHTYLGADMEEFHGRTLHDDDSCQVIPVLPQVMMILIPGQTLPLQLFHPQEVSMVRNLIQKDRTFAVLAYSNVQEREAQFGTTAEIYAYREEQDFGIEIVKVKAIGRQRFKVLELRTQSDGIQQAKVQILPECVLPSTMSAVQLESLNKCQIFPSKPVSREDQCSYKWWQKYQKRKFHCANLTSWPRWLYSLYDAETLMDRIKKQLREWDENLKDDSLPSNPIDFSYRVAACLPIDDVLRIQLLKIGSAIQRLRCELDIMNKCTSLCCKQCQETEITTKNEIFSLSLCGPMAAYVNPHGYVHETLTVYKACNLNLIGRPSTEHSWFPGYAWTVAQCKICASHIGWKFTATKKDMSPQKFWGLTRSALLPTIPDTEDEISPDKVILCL
Procedure, shortened: (§1)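 NGP cells were seeded at about 2×10^6 per flask, adhered for 48 h, and were then treated for 24 h with DMSO matched. Lysis was in RIPA with protease/phosphatase inhibitors. AURKA was quantified by capillary Simple Western with peak areas normalised to vinculin. Fold change is relative to DMSO (mean ± SD, n = 3).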

[2] = Antiproliferative activity against human NGP cells assessed as reduction in cell viability incubated for 48 hrs; assay type: functional, cell-based
Procedure, shortened: (§2)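 Cells were grown in RPMI 1640 with 10% FCS and 2 mM L-glutamine. Seeding was 4500 cells/well for NGP, IMR-32 and N206, and 2100 cells/well for SK-N-AS, with adherence overnight. Compound was dispensed over a concentration range in triplicate. Confluence was imaged live for 48 h and normalised to the DMSO control. Absolute IC50 came from a four-parameter variable-slope fit (n = 4).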

[3] = molecular target: T1, Protein cereblon/Aurora kinase A (Homo sapiens); assay: PROTAC activity at AURKA/CRBN in human NGP cells assessed as reduction in AURKA level at 10 nM measured for 24 hrs by Western blot analysis relative to control; assay type: cell-based; design: scale not given: the % may be the effect or the level left; procedure, shortened: as §1
[4] = molecular target: T1, Protein cereblon/Aurora kinase A (Homo sapiens); assay: PROTAC activity at AURKA/CRBN in human NGP cells assessed as reduction in AURKA level at 100 nM measured for 24 hrs by Western blot analysis relative to control; assay type: cell-based; design: scale not given: the % may be the effect or the level left; procedure, shortened: as §1
[5] = molecular target: T1, Protein cereblon/Aurora kinase A (Homo sapiens); assay: PROTAC activity at AURKA/CRBN in human NGP cells assessed as AURKA degradation at 1000 nM measured for 24 hrs by Western blot analysis relative to control; assay type: cell-based; procedure, shortened: as §1
[6] = Growth inhibition of patient derived 000GKX Neuroblastoma organoid assessed as reduction in viability […] by CellTiter Glo 3D assay; assay type: functional, tissue-based, Homo sapiens; conditions: Homo sapiens, Neuroblastoma organoid; read-out: IC50
Procedure, shortened: (§3)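 Patient-derived organoids were dissociated to single cells with Accutase and seeded in NB organoid medium at 5000 (000GKX), 20000 (NB059), 5000 (NB067) or 3000 (NB139) cells/well. Compound was added after 24 h over a concentration range in triplicate, with DMSO matched. Incubation was 120 h at 37 °C and 5% CO2. Viability was read by CellTiter-Glo 3D, and absolute IC50 derived (n = 1).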

[7] = tested on: SK-N-AS; assay: Antiproliferative activity against human SK-N-AS cells assessed as reduction in cell viability incubated for 48 hrs; assay type: functional, cell-based; conditions: sk-n-as; procedure, shortened: as §2
[8] = organism: Homo sapiens; assay: Growth inhibition of patient derived NB139 Neuroblastoma organoid assessed as reduction in viability incubated for […] by CellTiter Glo 3D assay relative to control; assay type: functional
[9] = Growth inhibition of patient derived NB059 Neuroblastoma organoid assessed as reduction in viability incubated for 48 hrs by CellTiter Glo 3D assay; assay type: functional, tissue-based, Homo sapiens; conditions: in the assay text read “120 hrs” for “48 hrs”; procedure, shortened: as §3
[10] = tested on: IMR-32; assay: Antiproliferative activity against human IMR-32 cells assessed as reduction in cell viability incubated for 48 hrs; assay type: functional, cell-based; conditions: IMR-32, 48 h; procedure, shortened: as §2
[11] = organism: Homo sapiens; assay: Growth inhibition of patient derived 000GKX Neuroblastoma organoid assessed as reduction in viability incubated for […] by CellTiter Glo 3D assay relative to control; assay type: functional
[12] = Growth inhibition of patient derived NB139 Neuroblastoma organoid assessed as reduction in viability […] by CellTiter Glo 3D assay; assay type: functional, tissue-based; conditions: Homo sapiens; procedure, shortened: as §3
[13] = tested on: NGP; assay: Antiproliferative activity against human NGP cells assessed as reduction in cell viability incubated for 48 hrs relative to control; assay type: functional
[14] = tested on: SK-N-AS; assay: Antiproliferative activity against human SK-N-AS cells assessed as reduction in cell viability incubated for 48 hrs relative to control; assay type: functional
Procedure, shortened: (§4)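 Cells grown in RPMI 1640 with 10% fetal calf serum, 2 mM L-glutamine and penicillin/streptomycin at 37 °C, 5% CO2. Seeded at 4500 (IMR-32) or 2100 (SK-N-AS) cells/well in 384-well plates and left to adhere overnight. Concentration range dispensed in triplicate. Confluence tracked by IncuCyte live-cell imaging, and 48h values normalized to DMSO. Absolute IC50 taken from a four-parameter variable-slope fit (n = 4).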

[15] = organism: Homo sapiens; assay: Growth inhibition of patient derived NB059 Neuroblastoma organoid assessed as reduction in viability incubated for […] by CellTiter Glo 3D assay relative to control; assay type: functional
[16] = tested on: IMR-32; assay: Antiproliferative activity against human IMR-32 cells assessed as reduction in cell viability incubated for 48 hrs relative to control; assay type: functional; procedure, shortened: as §4
[17] = Growth inhibition of patient derived NB067 Neuroblastoma organoid assessed as reduction in viability […] by CellTiter Glo 3D assay; assay type: functional, tissue-based; conditions: Homo sapiens; procedure, shortened: as §3
[18] = molecular target: T1, Protein cereblon/Aurora kinase A (Homo sapiens); assay: PROTAC activity at AURKA/CRBN in human NGP cells assessed as AURKA degradation at 10 to 1000 nM measured for 24 hrs by immunoblotting analysis; assay type: cell-based; conditions: dose 10-1000 nM; procedure, shortened: as §1
[19] = tested on: N206; assay: Antiproliferative activity against human N206 cells assessed as reduction in cell viability incubated for 48 hrs relative to control; assay type: functional
[20] = molecular target: T2, N-myc proto-oncogene protein (Homo sapiens) (UniProt P04198); assay: Induction of MYCN degradation in human NGP cells at 500 nM measured upto 72 hrs by Western blot analysis; assay type: cell-based
T2 sequence (whole entry): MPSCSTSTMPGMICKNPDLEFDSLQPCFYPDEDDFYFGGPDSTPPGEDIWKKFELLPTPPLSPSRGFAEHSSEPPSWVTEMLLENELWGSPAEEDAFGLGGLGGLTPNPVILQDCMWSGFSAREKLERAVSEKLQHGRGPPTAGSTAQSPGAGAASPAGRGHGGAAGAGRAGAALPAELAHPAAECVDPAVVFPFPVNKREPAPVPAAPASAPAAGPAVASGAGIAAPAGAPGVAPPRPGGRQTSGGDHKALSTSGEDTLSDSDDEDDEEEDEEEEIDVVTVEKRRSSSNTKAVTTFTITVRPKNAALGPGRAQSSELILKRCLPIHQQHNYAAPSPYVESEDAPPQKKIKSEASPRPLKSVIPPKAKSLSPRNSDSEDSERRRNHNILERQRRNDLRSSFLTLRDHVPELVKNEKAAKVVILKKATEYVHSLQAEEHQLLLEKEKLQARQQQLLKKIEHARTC
Procedure, shortened: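 NGP cells were treated with 500 nM compound and harvested at 0, 1, 3, 6, 24, 48 and 72 h. RIPA lysates (35 µg) were run on 10% SDS-PAGE and blotted to nitrocellulose. AURKA and MYCN were probed with vinculin as loading control and quantified by densitometry. Values are percent remaining relative to the DMSO control at each timepoint (n = 3).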

[21] = organism: Homo sapiens; assay: Growth inhibition of patient derived NB067 Neuroblastoma organoid assessed as reduction in viability incubated for […] by CellTiter Glo 3D assay relative to control; assay type: functional
[22] = Antiproliferative activity against human N206 cells assessed as reduction in cell viability incubated for 48 hrs; assay type: functional, cell-based; procedure, shortened: as §2
[23] = molecular target: T1, Protein cereblon/Aurora kinase A (Homo sapiens); assay: PROTAC activity at AURKA/CRBN in human NGP cells assessed as AURKA degradation measured for 24 hrs by Western blot analysis; assay type: cell-based; conditions: dose 10-1000 nM
[24] = molecular target: T1, Protein cereblon/Aurora kinase A (Homo sapiens); assay: PROTAC activity at AURKA/CRBN in human NGP cells assessed as AURKA degradation at 10 nM measured for 24 hrs by Western blot analysis relative to control; assay type: cell-based; procedure, shortened: as §1
[25] = molecular target: T1, Protein cereblon/Aurora kinase A (Homo sapiens); assay: PROTAC activity at AURKA/CRBN in human NGP cells assessed as downregulation of AURKA level at 10 to 1000 nM measured for 24 hrs by Western blot analysis; assay type: cell-based; conditions: dose 10-1000 nM; procedure, shortened: as §1
[26] = molecular target: T3, Aurora kinase A (Homo sapiens, UniProt O14965); assay: Induction of AURKA degradation (unknown origin) measured for 6 hrs
T3 sequence (O14965 whole entry): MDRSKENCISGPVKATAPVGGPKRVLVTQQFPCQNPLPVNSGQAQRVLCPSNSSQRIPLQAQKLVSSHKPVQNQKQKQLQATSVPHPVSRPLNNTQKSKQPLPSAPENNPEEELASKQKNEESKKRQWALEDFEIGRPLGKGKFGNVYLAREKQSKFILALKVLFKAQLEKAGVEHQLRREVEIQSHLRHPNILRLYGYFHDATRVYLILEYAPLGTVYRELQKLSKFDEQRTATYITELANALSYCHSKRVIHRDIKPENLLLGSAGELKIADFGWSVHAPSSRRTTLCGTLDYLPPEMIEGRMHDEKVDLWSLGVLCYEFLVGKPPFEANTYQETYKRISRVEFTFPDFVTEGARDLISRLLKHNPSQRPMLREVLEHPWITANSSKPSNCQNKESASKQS

[27] = molecular target: T4, Aurora kinase A (Homo sapiens) (UniProt O14965); assay: Induction of AURKA degradation (unknown origin) measured for 6 hrs relative to control
T4 sequence (whole entry): T3 sequence (O14965 whole entry)

[28] = molecular target: T1, Protein cereblon/Aurora kinase A (Homo sapiens); assay: PROTAC activity at AURKA/CRBN in human NGP cells assessed as AURKA degradation at 0.1 to 1000 nM measured for 24 hrs by Western blot analysis relative to control; assay type: cell-based; conditions: dose 0.1-1000 nM; procedure, shortened: as §1

Emax [1]: 85%
Compound: O=C1CCC(N2C(=O)c3ccc(OCCOCCOCCNC(=O)[C@]4(Cc5cccc(Nc6nccs6)n5)CC[C@@H](Oc5cccc(Cl)c5F)CC4)cc3C2=O)C(=O)N1 (stereo partly drawn)
IC50 [2]: 0.0699 µM

Activity [3]: 45%
Activity [4]: 17%
Activity [5]: Active
Compound: O=C1CCC(N2C(=O)c3ccc(OCCOCCNC(=O)[C@]4(Cc5cccc(Nc6nccs6)n5)CC[C@@H](Oc5cccc(Cl)c5F)CC4)cc3C2=O)C(=O)N1 (stereo partly drawn)
IC50 [2]: 0.0633 µM

Compound: O=C(O)[C@]1(Cc2cccc(Nc3nccs3)n2)CC[C@@H](Oc2cccc(Cl)c2F)CC1 [MK-5108]
IC50 [6]: 0.483 µM
IC50 [7]: Not Active
Emax [8]: 44.1%
IC50 [9]: Not Active
IC50 [10]: 0.199 µM
Emax [11]: 59.5%
IC50 [2]: 0.362 µM
IC50 [12]: 0.9 µM
Emax [13]: 32.9%
Emax [14]: 58.5%
Emax [15]: 75.9%
Emax [16]: 20.4%
IC50 [17]: 0.0753 µM
Activity [18]: inactive
Emax [19]: 53.2%
Activity [20]: Active
Emax [21]: 14.2%
IC50 [22]: Not Active

Activity [1]: inactive
Activity [23]: inactive
Compound: O=C1CCC(N2C(=O)c3cccc(OCCOCCNC(=O)[C@]4(Cc5cccc(Nc6nccs6)n5)CC[C@@H](Oc5cccc(Cl)c5F)CC4)c3C2=O)C(=O)N1 (stereo partly drawn)
IC50 [2]: 1.31 µM

Emax [1]: 85%
Emax [24]: 85%
Compound: O=C1CCC(N2C(=O)c3ccc(OCCOCCOCCOCCOCCNC(=O)[C@]4(Cc5cccc(Nc6nccs6)n5)CC[C@@H](Oc5cccc(Cl)c5F)CC4)cc3C2=O)C(=O)N1 (stereo partly drawn)
IC50 [2]: 0.034 µM

Activity [23]: Active
Compound: O=C(COc1cccc2c1C(=O)N(C1CCC(=O)NC1=O)C2=O)NCCOCCOCCNC(=O)[C@]1(Cc2cccc(Nc3nccs3)n2)CC[C@@H](Oc2cccc(Cl)c2F)CC1 (stereo partly drawn)
IC50 [2]: 0.0833 µM

Activity [25]: inactive
Compound: CN1C(=O)CCC(N2C(=O)c3cccc(OCCOCCOCCOCCNC(=O)[C@]4(Cc5cccc(Nc6nccs6)n5)CC[C@@H](Oc5cccc(Cl)c5F)CC4)c3C2=O)C1=O (stereo partly drawn)
IC50 [2]: 1.1 µM

DC50 [26]: 0.003 µM
Emax [27]: 82%
Compound: O=C(COc1cccc2c1C(=O)N(C1CCC(=O)NC1=O)C2=O)NCCOCCOCCOCCNC(=O)[C@]1(Cc2cccc(Nc3nccs3)n2)CC[C@@H](Oc2cccc(Cl)c2F)CC1 (stereo partly drawn)
IC50 [2]: 0.102 µM

Emax [1]: 85%
Activity [23]: Active
Compound: O=C1CCC(N2C(=O)c3cccc(OCCOCCOCCNC(=O)[C@]4(Cc5cccc(Nc6nccs6)n5)CC[C@@H](Oc5cccc(Cl)c5F)CC4)c3C2=O)C(=O)N1 (stereo partly drawn)
IC50 [2]: 0.0808 µM

Emax [1]: 85%
Emax [24]: 85%
Compound: O=C1CCC(N2C(=O)c3ccc(OCCOCCOCCOCCNC(=O)[C@]4(Cc5cccc(Nc6nccs6)n5)CC[C@@H](Oc5cccc(Cl)c5F)CC4)cc3C2=O)C(=O)N1 (stereo partly drawn)
IC50 [2]: 0.0401 µM

Emax [28]: 73%
Compound: COc1cc(Nc2ncc3c(n2)-c2ccc(Cl)cc2C(c2c(F)cccc2OC)=NC3)ccc1C(=O)NCCOCCOCCNC(=O)COc1cccc2c1C(=O)N(C1CCC(=O)NC1=O)C2=O (stereo not drawn)
IC50 [2]: 0.877 µM

Emax [1]: 85%
Activity [23]: Active
Compound: O=C1CCC(N2C(=O)c3cccc(OCCOCCOCCOCCOCCNC(=O)[C@]4(Cc5cccc(Nc6nccs6)n5)CC[C@@H](Oc5cccc(Cl)c5F)CC4)c3C2=O)C(=O)N1 (stereo partly drawn)
IC50 [2]: 0.0509 µM
